High-throughput results as filed in PubChem.
This is a sample that favours compounds with a hit; in the whole collection about 2% have one here.
FLuc inh counter = Photinus pyralis luciferase inhibition counter-screen; inhibition, % at 10 µM; ATPLite firefly luciferase biochemical luminescence, 10 min; AID 1006; 200,000 tested, 1.5% active; P08659;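 active = inhibition above about 50% when tested at 10 µM, limit read from the data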
Target sequence (P08659 whole entry, looked up): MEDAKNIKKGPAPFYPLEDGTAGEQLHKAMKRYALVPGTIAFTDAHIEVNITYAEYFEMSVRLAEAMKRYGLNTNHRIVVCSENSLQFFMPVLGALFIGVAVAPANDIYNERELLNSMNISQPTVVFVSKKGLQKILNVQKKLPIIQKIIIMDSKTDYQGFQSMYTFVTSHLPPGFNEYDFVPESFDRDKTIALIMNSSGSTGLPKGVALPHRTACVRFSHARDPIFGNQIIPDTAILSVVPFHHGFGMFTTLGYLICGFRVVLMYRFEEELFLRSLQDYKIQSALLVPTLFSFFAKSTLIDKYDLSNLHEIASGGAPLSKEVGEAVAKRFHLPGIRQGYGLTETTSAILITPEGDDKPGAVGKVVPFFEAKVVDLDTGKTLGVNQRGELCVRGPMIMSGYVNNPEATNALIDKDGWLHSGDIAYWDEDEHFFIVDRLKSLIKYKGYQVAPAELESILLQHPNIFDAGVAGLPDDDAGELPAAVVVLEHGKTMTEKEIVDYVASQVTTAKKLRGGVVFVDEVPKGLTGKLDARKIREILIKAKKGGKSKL
PPC-1+TRAIL kill = PPC-1 cancer cell killing with TRAIL present | PPC-1 cells + TRAIL, ATPLite viability luminescence | cell killing (% activity), % at 4 µM or 5 µM | 220,000 tested, 0.41% active;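 active = cell killing above 50% in the first pass at 4 µM, then a duplicate retest at 5 µM averaging 50% or more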
HSP90 inh = blocks HSP90-mediated luciferase refolding in reticulocyte lysate | 290,000 tested, 0.91% active | AID 1789 | inhibition, % at 5.6 µM | Rabbit reticulocyte lysate, luciferase refolding luminescence, 3 h;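 active = inhibition above the screen-wide mean plus 3 SD, computed separately per campaign, cut at about 16% in these data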;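 also: inhibitors lower the luminescence because luciferase stays unfolded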
TRAIL sens C8 = caspase-8 TRAIL sensitization. NB7+C8 cells + TRAIL, ATPlite viability luminescence. 360,000 tested, 1% active. inhibition (viability loss, TRAIL sensitization), % at 10 µM. AID 624354;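 active = compounds causing at least 50% loss of cell viability in the single-dose screen, relative to plate controls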
FLuc stim CS = affects firefly luciferase, flagging false hits in luciferase stimulation screens; P08659; AID 1027; ATPlite luciferase biochemical, luminescence, 10 min; 0 = ATP-free wells, 1 = DMSO control; activation factor at 10 µM; 200,000 tested, under 10 active;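 active = luciferase activation factor, scaled between plate controls, of at least 2 with compound at 10 µM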
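assay system = Luciferase/luciferin detection reagent, cell-free biochemical luciferase assay | also added = ATP substrate | times = 10 min post-reagent at room temperature | measured by = luminescence from luciferase reaction | measure = luciferase activation, seen as luminescence increase over controls | benchmarks = low control with PBS replacing ATP, high control enzyme plus ATP without compound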
Numbers stand for hits; n = inactive; x = not tested or not shown.

SMILES	FLuc inh counter	PPC-1+TRAIL kill	HSP90 inh	TRAIL sens C8	FLuc stim CS
Cc1cc(C(=O)COc2ccccc2C(N)=O)c(C)n1CC1CCCO1 (stereo not drawn)	n	n	n	n	n
O=C(c1ccoc1)N1CCN(c2cc(-c3ccco3)nc3cc(-c4ccccc4)nn23)CC1	x	x	x	n	x
CCc1ccc2nc(N(CCCN(C)C)C(=O)c3ccc(S(=O)(=O)N(C)C4CCCCC4)cc3)sc2c1	x	x	n	n	x
C#CCN(C[C@@H]1[C@@H](OC(=O)NCCCCCC)[C@@H](OC(=O)NCCCCCC)Cn2c(=O)ccc(=O)n21)S(=O)(=O)c1ccc(C)cc1	x	x	x	89	x
Cc1cc(C(=O)COC(=O)C2=NNC(=O)CC2)c(C)n1-c1ccccc1	64	n	n	n	n
O=C(/C=C/Nc1ccc(F)cc1)c1ccco1	92	n	n	60	n
CSc1ccc(/C=C/c2ccc3cccc(O)c3n2)cc1	n	n	n	53	n
N#Cc1c(NC(=O)c2ccccc2Cl)n(Cc2ccccc2)c2nc3ccccc3nc12	n	n	n	n	n
Cc1c(C(=O)NCC2CCCO2)oc2ccc3c(c12)C(=O)CC(C)(C)O3 (stereo not drawn)	67	n	n	n	n
CCOc1cccc2cc(-c3cn4cc(C)ccc4n3)c(=O)oc12	68	n	n	66	n
COc1ccc(NC(=O)C2(N(CC(C)C)C(=O)Cn3nnnc3N)CCCCC2)cc1	n	55.6	n	n	n
O=C(Cc1ccc2c(c1)OCCO2)Nc1ccc(Cl)c(S(=O)(=O)N2CCOCC2)c1	x	x	x	n	x
COc1ccc(/C=N/c2nc3ccccc3n2C)cc1OC	70	n	n	n	n
O=C(NCc1cccnc1)c1cc(C2CCCCN2C(=O)c2ccc(Cl)cc2)on1 (stereo not drawn)	x	x	x	n	x
CCc1c(C(=O)OCc2ccccc2)[nH]c(C)c1C	x	n	n	n	x
COc1ccc(C(=O)NCCN2CCOCC2)c(OC)c1	n	n	n	n	n
CN(C)c1ccc(C(=O)n2nnc3ccccc32)cc1	80.9	n	n	n	n
Cc1ccc(NC(=O)c2ccc(OCC3CCCO3)cc2)c(C)c1 (stereo not drawn)	n	n	n	n	n
Cc1cc(Cl)cc2sc(NC(=O)c3ccco3)nc12	x	x	n	n	x
C/C(=N\Nc1c([N+](=O)[O-])c(C)nn1C)c1ccc(F)cc1F	n	n	n	n	n
Cc1cc(C(=O)N/N=C/c2ccncc2)c(C)o1	x	n	n	n	x
O=C(O)CCCNS(=O)(=O)c1ccc(F)cc1	n	n	n	n	n
C/C(=N\NC(=O)c1cc(Br)ccc1O)c1cccs1	65	n	n	n	n
COC(=O)C1=C(O)/C(=C\c2cc(C)n(-c3ccccc3F)c2C)N=C1C	64	x	n	n	n
O=C(Nc1ccccc1)c1ccc2c(c1)OCCO2	65	n	n	n	n
SMILES	FLuc inh counter	PPC-1+TRAIL kill	HSP90 inh	TRAIL sens C8	FLuc stim CS
CC1(C)Cc2nc3oc4c(=O)n(CC(=O)Nc5ccccc5)cnc4c3cc2CO1	n	n	n	n	n
COc1ccc(C(C(=O)NC2CCCC2)N(C(=O)c2snc(-c3ccc(F)cc3)c2N)c2ccc(F)cc2)cc1 (stereo not drawn)	n	n	n	51	n
C#Cc1ccc(NC(=O)C2(C)CCN2C(=O)c2ccccc2CCc2ccccc2)cc1 (stereo not drawn)	x	x	x	89	x
N/C(=N\OC(=O)c1cccs1)c1cccc([N+](=O)[O-])c1	86.7	n	n	n	n
CCCc1ccc(-c2cc(C(=O)NCCc3ccc(S(N)(=O)=O)cc3)c3ccccc3n2)cc1	64	n	n	58	n
O=C(c1ccccc1)c1cnc(-c2ccccc2)s1	55	n	n	n	n
O=c1c(Cl)c(NCCCO)cnn1-c1nc2ccccc2[nH]1	n	n	n	n	n
Cc1ccc(C(=O)COC(=O)CCCC(=O)Nc2cc(C(F)(F)F)ccc2Cl)cc1C	54	n	n	n	n
Cc1cc(C(F)(F)F)c(C#N)c(SCC(=O)Nc2nc3ccccc3s2)n1	n	n	29.9	n	n
Nc1ccc(Nc2nc(-c3cccs3)cs2)cc1	89.8	x	n	n	n
CC(C)c1onc(C(=O)N2CCN(c3ccc(F)cc3)CC2)c1[N+](=O)[O-]	x	x	n	65	x
Cc1oc(-c2ccccc2)cc1C(=O)NC1CCN(Cc2ccccc2)CC1	x	n	n	n	x
O=C(N/N=C/c1ccccn1)c1cccs1	n	n	n	n	n
CC(C)(C)NCCC(O)c1cc(C(F)(F)F)nc2c(C(F)(F)F)cccc12 (stereo not drawn)	x	x	x	91.4	x
COc1ccccc1C1CC(=O)Nc2cc(C)c(C)cc21 (stereo not drawn)	x	x	n	n	x
CCN(CC)c1ccc(NC(=O)c2ccc(Br)o2)cc1	53	n	n	n	n
COc1cccc(N2CCN(C(=O)c3ccc4nc(N5CCCCC5)sc4c3)CC2)c1	n	n	59	n	n
O=C(O)c1ccc(N/N=C/c2ccc(-c3cc(Cl)ccc3Cl)o2)cc1	x	n	n	n	x
O=C(CSc1nnc(NC(=O)c2ccco2)s1)NCc1ccc2c(c1)OCO2	n	n	n	n	n
CCc1nc(N)nc(N)c1-c1ccc(NCCN)c([N+](=O)[O-])c1	x	x	x	79	x
CC(=O)N1CC(C)Oc2ccc(S(=O)(=O)NC(CC(=O)O)c3ccc(C)cc3C)cc21 (stereo not drawn)	x	x	n	n	x
O=C1C=C(c2ccc3c(c2)OCO3)CCC1	x	x	x	n	x
O=C(COc1ccc(Cl)cc1)Nc1ncc([N+](=O)[O-])s1	58.7	n	n	n	n
Cc1ccc(C(=O)NC(=O)CSc2nncn2C)cc1	x	x	n	n	x
O=S1(=O)CC(N2CCC(Cc3ccccc3)CC2)CN1CCc1ccccc1 (stereo not drawn)	x	x	x	n	x
CN(C)c1ccc(C=Cc2cnccn2)cc1	x	x	x	80	x
COc1cc2c3nnc(-c4ccccc4)c-3cn(Cc3ccc(F)cc3)c2cc1OC	n	n	n	n	n
